# Tested on: Human immunodeficiency virus 1
# Experiment: Inhibitory activity tested against the HIV-1 in CEM cells
# Type: functional, organism-based
# Settings: Human immunodeficiency virus 1, CCRF-CEM
# In short: (§1)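 HIV-1-induced cytopathicity in CEM 4 or MT-4 cell cultures was assessed by counting viable cells after MTT (3-(4,5-dimethylthiazol-2-yl)-2,5-diphenyltetrazolium bromide) staining. IC50 is the concentration that inhibits cytopathicity by 50%. For routine testing, the highest concentration was generally 3 µM, because solubility was limited above 10 µM.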
row,SMILES,IC50
1,C=C(C)[C@@H]1CC[C@]2(C(=O)NCCCCCCCC(=O)N[C@@H](Cc3ccccc3)[C@@H](O)CC(=O)O)CC[C@]3(C)[C@H](CCC4[C@@]5(C)CC[C@H](O)C(C)(C)[C@@H]5CC[C@]43C)[C@@H]12 (stereo not given in full),130 nM
2,C=C(C)[C@@H]1CC[C@]2(C(=O)NCCCCCCCC(=O)NCCC(=O)O)CC[C@]3(C)[C@H](CCC4[C@@]5(C)CC[C@H](O)C(C)(C)[C@@H]5CC[C@]43C)[C@@H]12 (stereo not given in full),100 nM
3,C=C(C)[C@@H]1CC[C@]2(C(=O)NCCCCCCCC(=O)NCCCCC(=O)O)CC[C@]3(C)[C@H](CCC4[C@@]5(C)CC[C@H](O)C(C)(C)[C@@H]5CC[C@]43C)[C@@H]12 (stereo not given in full),61 nM
4,C=C(C)[C@@H]1CC[C@]2(C(=O)NCCCCCCCCCCCC(=O)O)CC[C@]3(C)[C@H](CCC4[C@@]5(C)CC[C@H](O)C(C)(C)[C@@H]5CC[C@]43C)[C@@H]12 (stereo not given in full),550 nM
5,C=C(C)[C@@H]1CC[C@]2(C(=O)NCCCCCCCC(=O)N[C@H](CO)C(=O)O)CC[C@]3(C)[C@H](CCC4[C@@]5(C)CC[C@H](O)C(C)(C)[C@@H]5CC[C@]43C)[C@@H]12 (stereo not given in full),1900 nM
6,C=C(C)[C@@H]1CC[C@]2(C(=O)NCCCCCCCNC(=O)CCCC(=O)O)CC[C@]3(C)[C@H](CCC4[C@@]5(C)CC[C@H](O)C(C)(C)[C@@H]5CC[C@]43C)[C@@H]12 (stereo not given in full),20 nM
7,C=C(C)[C@@H]1CC[C@]2(C(=O)NCCCCCCCC(=O)N[C@@H](CCCCN)C(=O)O)CC[C@]3(C)[C@H](CCC4[C@@]5(C)CC[C@H](O)C(C)(C)[C@@H]5CC[C@]43C)[C@@H]12 (stereo not given in full),10000 nM
8,C=C(C)[C@@H]1CC[C@]2(C(=O)NCCCCCCCC(=O)Nc3cccc(C(=O)O)c3)CC[C@]3(C)[C@H](CCC4[C@@]5(C)CC[C@H](O)C(C)(C)[C@@H]5CC[C@]43C)[C@@H]12 (stereo not given in full),80 nM
9,C=C(C)[C@@H]1CC[C@]2(C(=O)NCCCCCCCC(=O)N[C@@H](Cc3ccccc3)C(=O)O)CC[C@]3(C)[C@H](CCC4[C@@]5(C)CC[C@H](O)C(C)(C)[C@@H]5CC[C@]43C)[C@@H]12 (stereo not given in full),2000 nM
10,C=C(C)[C@@H]1CC[C@]2(C(=O)NCCCCCCCC(=O)N3CCCC(C(=O)O)C3)CC[C@]3(C)[C@H](CCC4[C@@]5(C)CC[C@H](O)C(C)(C)[C@@H]5CC[C@]43C)[C@@H]12 (stereo not given in full),185 nM
11,C=C(C)[C@@H]1CC[C@]2(C(=O)NCCCCCCCC(=O)N[C@@H](CC(=O)O)C(=O)O)CC[C@]3(C)[C@H](CCC4[C@@]5(C)CC[C@H](O)C(C)(C)[C@@H]5CC[C@]43C)[C@@H]12 (stereo not given in full),18000 nM
12,C=C(C)[C@@H]1CC[C@]2(C(=O)NCCCCCCCNC(=O)c3ccccc3C(=O)O)CC[C@]3(C)[C@H](CCC4[C@@]5(C)CC[C@H](O)C(C)(C)[C@@H]5CC[C@]43C)[C@@H]12 (stereo not given in full),1800 nM
13,C=C(C)[C@@H]1CC[C@]2(C(=O)NCCCCCCCC(=O)NC(F)CC(=O)O)CC[C@]3(C)[C@H](CCC4[C@@]5(C)CC[C@H](O)C(C)(C)[C@@H]5CC[C@]43C)[C@@H]12 (stereo not given in full),95 nM
14,C=C(C)[C@@H]1CC[C@]2(C(=O)NCCCCCCCC(=O)N[C@@H](CC(N)=O)C(=O)O)CC[C@]3(C)[C@H](CCC4[C@@]5(C)CC[C@H](O)C(C)(C)[C@@H]5CC[C@]43C)[C@@H]12 (stereo not given in full),950 nM
15,C=C(C)[C@@H]1CC[C@]2(C(=O)NCCCCCCCC(=O)NC(C)CC(=O)O)CC[C@]3(C)[C@H](CCC4[C@@]5(C)CC[C@H](O)C(C)(C)[C@@H]5CC[C@]43C)[C@@H]12 (stereo not given in full),130 nM
16,C=C(C)[C@@H]1CC[C@]2(C(=O)NCCCCCCCC(=O)NCC(C)C(=O)O)CC[C@]3(C)[C@H](CCC4[C@@]5(C)CC[C@H](O)C(C)(C)[C@@H]5CC[C@]43C)[C@@H]12 (stereo not given in full),130 nM
17,C=C(C)[C@@H]1CC[C@]2(C(=O)NCCCCCCCC(=O)NC(CC(=O)O)C(F)(F)F)CC[C@]3(C)[C@H](CCC4[C@@]5(C)CC[C@H](O)C(C)(C)[C@@H]5CC[C@]43C)[C@@H]12 (stereo not given in full),155 nM

# Tested on: Human immunodeficiency virus 1
# Experiment: Inhibitory activity tested against the HIV-1 in MT-4 cells
# Type: functional, organism-based
# Settings: Human immunodeficiency virus 1, MT4
# In short: as §1
row,SMILES,IC50
1,C=C(C)[C@@H]1CC[C@]2(C(=O)NCCCCCCCC(=O)N[C@@H](Cc3ccccc3)[C@@H](O)CC(=O)O)CC[C@]3(C)[C@H](CCC4[C@@]5(C)CC[C@H](O)C(C)(C)[C@@H]5CC[C@]43C)[C@@H]12 (stereo not given in full),33 nM
2,C=C(C)[C@@H]1CC[C@]2(C(=O)NCCCCCCCC(=O)NCCC(=O)O)CC[C@]3(C)[C@H](CCC4[C@@]5(C)CC[C@H](O)C(C)(C)[C@@H]5CC[C@]43C)[C@@H]12 (stereo not given in full),94 nM
3,C=C(C)[C@@H]1CC[C@]2(C(=O)NCCCCCCCCCCCC(=O)O)CC[C@]3(C)[C@H](CCC4[C@@]5(C)CC[C@H](O)C(C)(C)[C@@H]5CC[C@]43C)[C@@H]12 (stereo not given in full),250 nM

# Source: ChEMBL document CHEMBL1129508, “Betulinic acid derivatives: a new class of specific inhibitors of human immunodeficiency virus type 1 entry” (J Med Chem, 1996)
